Test results reported in ChEMBL document CHEMBL4346667 (Eur J Med Chem, 2019).
Activity calls are given as the source filed them. No cut-off for these calls is given here.

Columns and labels:
[1] = Antiproliferative activity against human H8 cells assessed as reduction in cell viability after 48 hrs by MTT assay; type: functional, cell-based
Summary of the method: (§1)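 Cells grown at 37 °C, 5% CO2; HeLa, HepG2, H8, HL7702 in RPMI 1640 + 10% fetal calf serum, others in high-glucose DMEM + 10% fetal calf serum. Log-phase cells seeded at 4000-12000/well by doubling time. Attached cells were given 10-fold dilutions, 100 µM to 10 nM (DMSO 0.1% v/v), for 48 h. MTT (2 mg/mL) 4 h, formazan in DMSO, A492. IC50 from triplicate means.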

L02 = test: Antiproliferative activity against human HL7702 cells assessed as reduction in cell viability after 48 hrs by MTT assay; type: functional, cell-based; settings: L02, 48 h; summary of the method: as §1
MCF7 [2] = test: Cell cycle arrest in human MCF7 cells assessed as accumulation of cells at G2/M phase at 100 nM after 24 hrs by propidium iodide double staining based flow cytometric analysis; type: functional
Summary of the method: (§2)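 Log-phase cells seeded in 6-well plates and, once adhered, treated at 10-1000 nM; incubated in cycles of 6 h on/6 h off up to 48 h. Washed in cold PBS, fixed in 70% ethanol at -20 °C for at least 2 days. Stained with PI (50 µg/mL) 30 min on ice in the dark. 10,000 events on FL2-A vs FL2-W; G1/S/G2/M from DNA modelling. At least three repeats.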

HMEC = test: Antiproliferative activity against human HMEC cells assessed as reduction in cell viability after 48 hrs by MTT assay; type: functional, cell-based; summary of the method: as §1
Tubulin (Homo sapiens) [3] = target: T1, Tubulin (Homo sapiens) (UniProt P68371+Q9H4B7+P0DPH7+P68366+Q13509+Q71U36+P04350+Q3ZCM7+P07437+P68363+Q9BQE3+Q6PEY2+Q13885+Q9BVA1+Q9BUF5); test: Ratio of Kd for PTOX to Kd for test compound for tubulin (unknown origin) by surface plasmon resonance analysis; type: protein-complex assay
Summary of the method: (§3)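 SPR binding to immobilised tubulin (up to 800 mDeg) was measured at 25 °C. Compounds were diluted two-fold from 80 to 2.5 µM in PBS with 0.5% DMSO. They were injected at 60 µL/min for 300 s, with PBS containing 0.5% DMSO as running buffer. Kd values came from the titration data.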

Tubulin (Homo sapiens) [4] = target: T1, Tubulin (Homo sapiens); test: Ratio of Kd for colchicine to Kd for test compound for tubulin (unknown origin) by surface plasmon resonance analysis; type: protein-complex assay; summary of the method: as §3
MCF7 [5] = test: Induction of apoptosis in human MCF7 cells at 100 nM after 48 hrs by Annexin V-FITC/propidium iodide staining-based flow cytometric analysis relative to control (reference value: 11.6%); type: functional
Summary of the method: (§4)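 MCF7 cells were seeded in 6-well plates and exposed after adhering to graded concentrations for 48 h, in cycles of 6 h on and 6 h off. They were then stained with annexin V (1 µg/mL) and PI (0.5 µg/mL) in Ca2+-enriched binding buffer for 15 min in the dark at room temperature. Flow cytometry recorded 10,000 events, FL1 versus FL2. Apoptosis was taken as early plus late stage, with at least 3 repeats.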

Tubulin (Sus scrofa) [6] = target: T2, Tubulin (Sus scrofa) (UniProt P02554+P02550); test: Inhibition of porcine tubulin assembly assessed as tubulin growth inhibition incubated for 30 min by fluorometric analysis; type: protein assay
T2 sequence (P02550 whole entry, looked up): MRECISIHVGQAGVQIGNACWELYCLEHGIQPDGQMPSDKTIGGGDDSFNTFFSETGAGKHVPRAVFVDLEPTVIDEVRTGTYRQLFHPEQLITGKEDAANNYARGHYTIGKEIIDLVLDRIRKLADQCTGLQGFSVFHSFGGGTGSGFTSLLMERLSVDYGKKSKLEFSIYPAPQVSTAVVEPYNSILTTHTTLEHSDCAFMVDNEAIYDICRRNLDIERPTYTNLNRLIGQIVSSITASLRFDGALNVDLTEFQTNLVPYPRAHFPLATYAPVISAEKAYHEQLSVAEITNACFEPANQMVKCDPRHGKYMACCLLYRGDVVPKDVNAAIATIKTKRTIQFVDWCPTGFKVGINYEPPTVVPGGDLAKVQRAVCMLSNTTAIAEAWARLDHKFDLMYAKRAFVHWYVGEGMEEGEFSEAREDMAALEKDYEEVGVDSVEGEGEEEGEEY
T2 sequence (P02554 whole entry, looked up): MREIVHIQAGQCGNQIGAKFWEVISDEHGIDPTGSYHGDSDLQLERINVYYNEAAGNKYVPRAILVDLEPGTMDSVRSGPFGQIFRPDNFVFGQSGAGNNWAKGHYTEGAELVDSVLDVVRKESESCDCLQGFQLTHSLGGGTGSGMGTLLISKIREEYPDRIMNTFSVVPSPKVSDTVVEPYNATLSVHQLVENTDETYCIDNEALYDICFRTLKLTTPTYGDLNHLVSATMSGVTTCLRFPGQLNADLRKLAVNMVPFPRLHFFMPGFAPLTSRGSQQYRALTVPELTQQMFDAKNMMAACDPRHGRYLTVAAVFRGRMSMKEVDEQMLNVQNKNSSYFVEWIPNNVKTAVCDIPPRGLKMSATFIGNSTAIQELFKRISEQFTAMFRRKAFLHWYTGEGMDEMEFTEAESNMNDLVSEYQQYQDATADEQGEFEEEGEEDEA
Summary of the method: (§5)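 This was a centrifugation assay of tubulin assembly. Tubulin was held at 4 °C with 0.9 mM GTP and 6 mM MgCl2, and aggregates were removed at 90000 g for 10 min at 4 °C. Ligands at 0.05–2 µM (1% DMSO) were incubated for 30 min at 37 °C. Supernatants and pellets were diluted 1:5, and tubulin was read fluorometrically (ex 280, em 323) against standards. The 50% inhibitory concentration came from inhibition curves, as the mean of three experiments.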

MCF7 [7] = test: Antiproliferative activity against human MCF7 cells assessed as reduction in cell viability after 48 hrs by MTT assay; type: functional, cell-based; settings: MCF7, 48 h; summary of the method: as §1
MRC5 = test: Antiproliferative activity against human MRC5 cells assessed as reduction in cell viability after 48 hrs by MTT assay; type: functional, cell-based; settings: MRC5, 48 h; summary of the method: as §1
A549 = test: Antiproliferative activity against human A549 cells assessed as reduction in cell viability after 48 hrs by MTT assay; type: functional, cell-based; settings: A549, 48 h; summary of the method: as §1
MCF7 [8] = test: Induction of apoptosis in human MCF7 cells at 50 nM after 48 hrs by Annexin V-FITC/propidium iodide staining-based flow cytometric analysis relative to control (reference value: 11.6%); type: functional; summary of the method: as §4
MCF7 [9] = test: Induction of apoptosis in human MCF7 cells at 250 nM after 48 hrs by Annexin V-FITC/propidium iodide staining-based flow cytometric analysis relative to control (reference value: 11.6%); type: functional; summary of the method: as §4
MCF7 [10] = test: Antitumor activity against human MCF7 cells xenografted in BALB/c nude mouse assessed as inhibition of tumor growth at 40 mg/kg administered for a week; type: functional
Summary of the method: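 Male BALB/c nude mice, 4 weeks old, 15-20 g. Log-phase MCF-7 cells in DMEM, 0.1 mL of 1×10^6 cells/mL, injected subcutaneously into the hind leg. Calipers twice weekly; at about 90 mm3, groups of 5. Vehicle was isotonic saline plus 0.005% DMSO. Injected at 40 mg/kg for a week; tumour volume recorded daily.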

Tubulin = test: Binding affinity to tubulin (unknown origin) assessed as dissociation constant by SPR analysis; type: protein-complex assay, Homo sapiens
Summary of the method: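 Tubulin immobilised to about 800 mDeg. Injected at 60 µL/min for 300 s; PBS with 0.5% DMSO as running buffer. Measured at 25 °C, with dilution-corrected peak areas.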

HepG2 = test: Antiproliferative activity against human HepG2 cells assessed as reduction in cell viability after 48 hrs by MTT assay; type: functional, cell-based; settings: HepG2, 48 h; summary of the method: as §1
MCF7 [11] = test: Cell cycle arrest in human MCF7 cells assessed as accumulation of cells at G2/M phase at 250 to 500 nM after 24 hrs by propidium iodide double staining based flow cytometric analysis; type: functional; summary of the method: as §2
MCF7 [12] = test: Induction of apoptosis in human MCF7 cells at 500 nM after 48 hrs by Annexin V-FITC/propidium iodide staining-based flow cytometric analysis relative to control (reference value: 11.6%); type: functional; summary of the method: as §4
Tubulin (Sus scrofa) [13] = target: T2, Tubulin (Sus scrofa); test: Inhibition of porcine tubulin assembly assessed as tubulin growth inhibition at 2 uM incubated for 30 min by fluorometric analysis; type: protein assay; summary of the method: as §5
Tubulin (Homo sapiens) [14] = target: T1, Tubulin (Homo sapiens); test: Inhibition of tubulin polymerization in human HeLa cells assessed as contracted and rounded cells with disordered abnormal spindles and chromosomal misalignment at 500 nM after 24 hrs by immunofluorescence based confocal microscopy; type: cell-based
Summary of the method: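 HeLa cells on glass coverslips were treated for 24 h at 25, 250 or 500 nM. They were fixed in 4% paraformaldehyde for 1 h and permeabilised with 0.2% Triton X-100 for 20 min. Cells were imaged by fluorescence and confocal microscopy.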

[15] = Binding affinity to alpha/beta tubulin complex (unknown origin); set-up: species or system Homo sapiens
Summary of the method: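 SPR assay: tubulin immobilized up to 800 mDeg (response units). Ligands were diluted two-fold from 80 µM to 2.5 µM in PBS with 0.5% (v/v) DMSO and injected at 60 µL/min for 300 s. Running buffer was PBS with 0.5% DMSO, at 25°C.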

HeLa = test: Antiproliferative activity against human HeLa cells assessed as reduction in cell viability after 48 hrs by MTT assay; type: functional, cell-based; summary of the method: as §1
MCF7 [16] = test: Induction of apoptosis in human MCF7 cells at 10 nM after 48 hrs by Annexin V-FITC/propidium iodide staining-based flow cytometric analysis relative to control (reference value: 11.6%); type: functional; summary of the method: as §4

SMILES: COc1cc([C@@H]2c3cc4c(cc3[C@@H](Nc3ccc5cc[nH]c5c3)[C@H]3COC(=O)[C@H]23)OCO4)cc(OC)c1OC
- IC50 [1]: 84500 nM
- IC50 (L02): 94600 nM
- Activity (MCF7 [2]): 50%
- IC50 (HMEC): 61600 nM
- Ratio (Tubulin (Homo sapiens) [3]): 2.7
- Ratio (Tubulin (Homo sapiens) [4]): 2.2
- Activity (MCF7 [5]): 93.5%
- GI50 (Tubulin (Sus scrofa) [6]): < 100 nM
- IC50 (MCF7 [7]): 70 nM
- IC50 (MRC5): 69100 nM
- IC50 (A549): 80 nM
- Activity (MCF7 [8]): 20.1%
- Activity (MCF7 [9]): 92.4 - 93%
- inhibition in vivo at 40 mg/kg (MCF7 [10]): 89.6%
- Kd (Tubulin): 8100 nM
- IC50 (HepG2): 100 nM
- Activity (MCF7 [11]): 90%
- Activity (MCF7 [12]): 94.9%
- inhibition (Tubulin (Sus scrofa) [13]): 88%
- inhibition (Tubulin (Homo sapiens) [14]): Active
- Ki [15]: 10 nM
- IC50 (HeLa): 80 nM
- Activity (MCF7 [16]): 10.5%
